≈ marks a conversion by molar mass, not a printed value.
How the values were obtained:
[1] = system: Mycobacterium tuberculosis; experiment: Antitubercular activity against Mycobacterium tuberculosis H37Rv in aerobic condition after 7 days by microplate alamar blue assay; type: functional; conditions: 168 h
Outline: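 M. tuberculosis H37Rv, replicating culture; 8-day microplate assay with Alamar blue added on day 7 to read growth. […] Mean of at least two independent determinations ± SD.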

[2] = system: Mycobacterium tuberculosis; experiment: Antitubercular activity against Mycobacterium tuberculosis H37Rv in anaerobic condition after 7 days by low oxygen recovery assay; type: functional; conditions: 168 h
Vero = experiment: Cytotoxicity against african green monkey Vero cells after 72 hrs by MTS assay; type: cell-based; conditions: Chlorocebus sabaeus
Outline: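 VERO cells (CCL-81), 72 h exposure, tetrazolium dye read-out.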

[3] = Metabolic stability in pooled human liver microsomes assessed as compound remaining after 1 hr by LC-MS-MS; type: ADME, Microsome; conditions: read-out: Stability
Outline: (§1)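 Test compound at 1 μM with pooled CD-1 mouse or human liver microsomes (0.5 mg/mL protein) and NADPH-regenerating system (3.3 mM MgCl2, 3.3 mM G6P, 0.4 U/mL G6PD, 1.3 mM NADP+) in 75 mM phosphate, pH 7.4, 0.5% DMSO, 37 °C. Stopped at 0 and 60 min with MeCN containing metoprolol internal standard. LC-MS/MS (ESI, SRM), duplicates. % remaining = 100 × mean peak-area ratio at 60 min / at 0 min.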

[4] = Metabolic stability in pooled CD1 mouse liver microsomes assessed as compound remaining after 1 hr by LC-MS-MS; type: ADME, Microsome; conditions: read-out: Stability; outline: as §1
[5] = system: Mycobacterium tuberculosis; experiment: Antitubercular activity against Mycobacterium tuberculosis H37Rv infected in BALB/c mouse assessed as ratio of lung CFU for compound to lung CFU for PA-824 at 100 mg/kg, po daily for 5 days a week for 3 weeks; type: functional
[6] = system: Mycobacterium tuberculosis; experiment: Antitubercular activity against Mycobacterium tuberculosis H37Rv infected in BALB/c mouse measured per mouse at 100 mg/kg, po daily for 5 days a week for 3 weeks; type: functional

SMILES | MIC [1] [µM] | MIC [2] [µM] | IC50 (Vero) [µM] | remaining at 1 h [3] [%] | remaining at 1 h [4] [%] | fold change (FC) [5] | CFU [6]
CCOc1ccccc1-c1ccc(CO[C@@H]2COc3nc([N+](=O)[O-])cn3C2)cc1 | 0.03 (≈ 0.0119 µg/mL) | 0.82 (≈ 0.324 µg/mL) | > 125 | 50 | 0.2 | 0.15 | 540000
CN(C)CCOc1cccc(-c2ccc(CO[C@@H]3COc4nc([N+](=O)[O-])cn4C3)cc2)c1 | 1.5 (≈ 0.658 µg/mL) | 18 (≈ 7.89 µg/mL) | > 125 | – | – | – | –
O=[N+]([O-])c1cn2c(n1)OC[C@@H](OCc1ccccc1-c1cccc(F)c1)C2 | 0.62 (≈ 0.229 µg/mL) | 3 (≈ 1.11 µg/mL) | > 125 | – | – | – | –
COc1ccc(-c2ccccc2CO[C@@H]2COc3nc([N+](=O)[O-])cn3C2)cc1F | 1.8 (≈ 0.719 µg/mL) | 3.8 (≈ 1.52 µg/mL) | > 125 | – | – | – | –
NC(=O)c1ccc(-c2ccc(CO[C@@H]3COc4nc([N+](=O)[O-])cn4C3)cc2)cc1 | 2.1 (≈ 0.828 µg/mL) | 15 (≈ 5.92 µg/mL) | > 125 | – | – | – | –
O=[N+]([O-])c1cn2c(n1)OC[C@@H](OCc1ccccc1-c1ccc(OC(F)(F)F)cc1)C2 | 2.3 (≈ 1 µg/mL) | 4.3 (≈ 1.87 µg/mL) | > 125 | – | – | – | –
O=[N+]([O-])c1cn2c(n1)OC[C@@H](OCc1ccc(-c3ccc(O)cc3)cc1)C2 | 0.64 (≈ 0.235 µg/mL) | 4.3 (≈ 1.58 µg/mL) | > 125 | – | – | – | –
O=[N+]([O-])c1cn2c(n1)OC[C@@H](OCc1ccc(-c3ccc(OC(F)(F)F)cc3)cc1)C2 | 0.035 (≈ 0.0152 µg/mL) | 1.3 (≈ 0.566 µg/mL) | > 125 | – | – | >205 | <2
O=[N+]([O-])c1cn2c(n1)OC[C@@H](OCc1cccc(-c3ccc(OCCCN4CCOCC4)cc3)c1)C2 | 0.69 (≈ 0.341 µg/mL) | 11 (≈ 5.44 µg/mL) | > 125 | – | – | – | –
O=[N+]([O-])c1cn2c(n1)OC[C@@H](OCc1ccc(-c3ccc(OC(F)(F)F)c(Cl)c3)cc1)C2 | 0.03 (≈ 0.0141 µg/mL) | 0.9 (≈ 0.423 µg/mL) | > 125 | 90 | 84 | 281 | 6.4
CSc1ccc(-c2ccccc2CO[C@@H]2COc3nc([N+](=O)[O-])cn3C2)cc1 | 1.3 (≈ 0.517 µg/mL) | 3.4 (≈ 1.35 µg/mL) | > 125 | – | – | – | –
COc1cccc(-c2ccc(CO[C@@H]3COc4nc([N+](=O)[O-])cn4C3)cc2)c1 | 0.27 (≈ 0.103 µg/mL) | 1.9 (≈ 0.725 µg/mL) | > 125 | – | – | – | –
O=[N+]([O-])c1cn2c(n1)OC[C@@H](OCc1ccc(-c3ccc(F)cc3)cc1)C2 | 0.015 (≈ 0.00554 µg/mL) | 1.4 (≈ 0.517 µg/mL) | > 125 | 75 | 55 | 3 | 5400
N#Cc1cccc(-c2ccccc2CO[C@@H]2COc3nc([N+](=O)[O-])cn3C2)c1 | 0.8 (≈ 0.301 µg/mL) | 8.2 (≈ 3.09 µg/mL) | > 125 | – | – | – | –
O=[N+]([O-])c1cn2c(n1)OC[C@@H](OCc1ccc(-c3ccc(Cl)c(OC(F)F)c3)cc1)C2 | 0.03 (≈ 0.0136 µg/mL) | 1.1 (≈ 0.497 µg/mL) | > 125 | 83 | 86 | 10 | 150
O=[N+]([O-])c1cn2c(n1)OC[C@@H](OCc1ccccc1-c1ccccc1)C2 | 0.64 (≈ 0.225 µg/mL) | 2.5 (≈ 0.878 µg/mL) | > 125 | – | – | – | –
O=[N+]([O-])c1cn2c(n1)OC[C@@H](OCc1ccc(-c3ccc(C(F)(F)F)cc3Cl)cc1)C2 | 0.03 (≈ 0.0136 µg/mL) | 1.4 (≈ 0.635 µg/mL) | > 125 | 92 | 93 | 7.2 | 540
CC(=O)c1ccc(-c2cccc(CO[C@@H]3COc4nc([N+](=O)[O-])cn4C3)c2)cc1 | 0.3 (≈ 0.118 µg/mL) | 1.9 (≈ 0.747 µg/mL) | > 125 | – | – | – | –
O=[N+]([O-])c1cn2c(n1)OC[C@@H](OCc1ccc(-c3ccc(OC(F)(F)F)c(F)c3)cc1)C2 | 0.03 (≈ 0.0136 µg/mL) | 0.34 (≈ 0.154 µg/mL) | > 125 | 93 | 86 | 419 | 4.3
O=[N+]([O-])c1cn2c(n1)OC[C@@H](OCc1ccc(-c3ccc(OCCO)cc3)cc1)C2 | 0.55 (≈ 0.226 µg/mL) | 3.3 (≈ 1.36 µg/mL) | > 125 | – | – | – | –
O=[N+]([O-])c1cn2c(n1)OC[C@@H](OCc1cccc(-c3cccc(OCCCN4CCOCC4)c3)c1)C2 | 1.4 (≈ 0.692 µg/mL) | 11 (≈ 5.44 µg/mL) | > 125 | – | – | – | –
CC(=O)c1ccc(-c2ccc(CO[C@@H]3COc4nc([N+](=O)[O-])cn4C3)cc2)cc1 | 0.04 (≈ 0.0157 µg/mL) | 0.73 (≈ 0.287 µg/mL) | > 125 | 36 | 70 | <0.01 | 110000
O=[N+]([O-])c1cn2c(n1)OC[C@@H](OCc1ccc(OC(F)(F)F)cc1)C2 [PRETOMANID] | 0.5 (≈ 0.18 µg/mL) | 2.6 (≈ 0.934 µg/mL) | > 125 | 82 | – | 1 | –
